According to ChEMBL document CHEMBL1629545, “A morpholino oligomer targeting highly conserved internal ribosome entry site sequence is able to inhibit multiple species of picornavirus” (Antimicrob Agents Chemother, 2008):
The source made the active and inactive calls. The rule behind the calls is not given here.

Experiments:
[1] = system: Vero; experiment: Cytotoxicity against African green monkey Vero cells at 10 uM after 24 hrs by MTS assay; assay type: cell-based; details: chlorocebus sabaeus
[2] = system: SK-N-MC; experiment: Cytotoxicity against human SK-N-MC cell at 10 uM after 24 hrs by MTS assay; assay type: cell-based
[3] = system: Poliovirus 1; experiment: Antiviral activity against Human poliovirus type 1 infected in Human HeLa cell assessed as inhibition of translation at 10 ug/ml by luciferase reporter gene assay; assay type: functional, organism-based
Procedure, shortened: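 In-cell translation control: HeLa cells electroporated with 20 μg PV1-Luc replicon RNA were placed in medium with 10 μg/ml puromycin at 37°C in 5% CO2. Luciferase in lysates was read by luminometer at hourly time points after transfection. Two experiments were averaged.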

[4] = system: HeLa; experiment: Cytotoxicity against human HeLa cells at 10 uM by MTS assay; assay type: cell-based
Procedure, shortened: (§1)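 HeLa cells at ~80% confluence, uninfected, exposed to 1–100 μM PPMO or water (mock) in serum-free DMEM-F-12 (1:1) for 24 h. MTS reagent was added for 4 h and absorbance read at 492 nm. Viability was expressed as percent of water-treated cells (set to 100%), averaged over 12 wells.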

[5] = system: HeLa; experiment: Cytotoxicity against human HeLa cells 10 uM after 24 hrs by MTS assay; assay type: cell-based; procedure, shortened: as §1

Compound | Activity [1] | Activity [2] | Activity [3] | Activity [4] | Activity [5]
Cc1cn([C@H]2CN(P(=O)(OC[C@@H]3CN(P(=O)(OC[C@@H]4CN(P(=O)(OC[C@@H]5CN(P(=O)(OC[C@@H]6CN(P(=O)(OC[C@@H]7CN(P(=O)(OC[C@@H]8CN(P(=O)(OC[C@@H]9CN(P(=O)(OC[C@@H]%10CN(P(=O)(OC[C@@H]%11CN(P(=O)(OC[C@@H]%12CN(P(=O)(OC[C@@H]%13CN(P(=O)(OC[C@@H]%14CN(P(=O)(OC[C@@H]%15CN(P(=O)(OC[C@@H]%16CN(P(=O)(OC[C@@H]%17CN(P(=O)(OC[C@@H]%18CN(P(=O)(OC[C@@H]%19CNC[C@H](n%20cnc%21c(=O)[nH]c(N)nc%21%20)O%19)N(C)C)C[C@H](n%19ccc(N)nc%19=O)O%18)N(C)C)C[C@H](n%18cnc%19c(N)ncnc%19%18)O%17)N(C)C)C[C@H](n%17cc(C)c(=O)[nH]c%17=O)O%16)N(C)C)C[C@H](n%16cc(C)c(=O)[nH]c%16=O)O%15)N(C)C)C[C@H](n%15cnc%16c(=O)[nH]c(N)nc%16%15)O%14)N(C)C)C[C@H](n%14ccc(N)nc%14=O)O%13)N(C)C)C[C@H](n%13cnc%14c(=O)[nH]c(N)nc%14%13)O%12)N(C)C)C[C@H](n%12ccc(N)nc%12=O)O%11)N(C)C)C[C@H](n%11cnc%12c(=O)[nH]c(N)nc%12%11)O%10)N(C)C)C[C@H](n%10cc(C)c(=O)[nH]c%10=O)O9)N(C)C)C[C@H](n9cc(C)c(=O)[nH]c9=O)O8)N(C)C)C[C@H](n8ccc(N)nc8=O)O7)N(C)C)C[C@H](n7cnc8c(N)ncnc87)O6)N(C)C)C[C@H](n6cnc7c(=O)[nH]c(N)nc76)O5)N(C)C)C[C@H](n5cnc6c(=O)[nH]c(N)nc65)O4)N(C)C)C[C@H](n4ccc(N)nc4=O)O3)N(C)C)C[C@@H](COP(=O)(N(C)C)N3C[C@@H](COP(=O)(N(C)C)N4C[C@@H](COP(=O)(N(C)C)N5CCN(C(=O)CCNC(=O)CCCCCNC(=O)[C@H](CCCNC(=N)N)NC(=O)CCCCCNC(=O)[C@H](CCCNC(=N)N)NC(=O)[C@H](CCCNC(=N)N)NC(=O)CCCCCNC(=O)[C@H](CCCNC(=N)N)NC(=O)[C@H](CCCNC(=N)N)NC(=O)CCCCCNC(=O)[C@H](CCCNC(=N)N)NC(=O)[C@H](CCCNC(=N)N)NC(=O)CCCCCNC(=O)[C@@H](N)CCCNC(=N)N)CC5)O[C@@H](n5ccc(N)nc5=O)C4)O[C@@H](n4ccc(N)nc4=O)C3)O2)c(=O)[nH]c1=O (stereo partly specified) | Non-toxic | Non-toxic | inactive | Non-toxic | Toxic
Cc1cn([C@H]2CNC[C@@H](COP(=O)(N(C)C)N3C[C@@H](COP(=O)(N(C)C)N4C[C@@H](COP(=O)(N(C)C)N5C[C@@H](COP(=O)(N(C)C)N6C[C@@H](COP(=O)(N(C)C)N7C[C@@H](COP(=O)(N(C)C)N8C[C@@H](COP(=O)(N(C)C)N9C[C@@H](COP(=O)(N(C)C)N%10C[C@@H](COP(=O)(N(C)C)N%11C[C@@H](COP(=O)(N(C)C)N%12C[C@@H](COP(=O)(N(C)C)N%13C[C@@H](COP(=O)(N(C)C)N%14C[C@@H](COP(=O)(N(C)C)N%15C[C@@H](COP(=O)(N(C)C)N%16C[C@@H](COP(=O)(N(C)C)N%17C[C@@H](COP(=O)(N(C)C)N%18C[C@@H](COP(=O)(N(C)C)N%19C[C@@H](COP(=O)(N(C)C)N%20C[C@@H](COP(=O)(N(C)C)N%21C[C@@H](COP(=O)(N(C)C)N%22C[C@@H](COP(=O)(N(C)C)N%23CCN(C(=O)CCNC(=O)CCCCCNC(=O)[C@H](CCCNC(=N)N)NC(=O)CCCCCNC(=O)[C@H](CCCNC(=N)N)NC(=O)[C@H](CCCNC(=N)N)NC(=O)CCCCCNC(=O)[C@H](CCCNC(=N)N)NC(=O)[C@H](CCCNC(=N)N)NC(=O)CCCCCNC(=O)[C@H](CCCNC(=N)N)NC(=O)[C@H](CCCNC(=N)N)NC(=O)CCCCCNC(=O)[C@@H](N)CCCNC(=N)N)CC%23)O[C@@H](n%23cc(C)c(=O)[nH]c%23=O)C%22)O[C@@H](n%22cnc%23c(N)ncnc%23%22)C%21)O[C@@H](n%21ccc(N)nc%21=O)C%20)O[C@@H](n%20cnc%21c(=O)[nH]c(N)nc%21%20)C%19)O[C@@H](n%19cnc%20c(=O)[nH]c(N)nc%20%19)C%18)O[C@@H](n%18cc(C)c(=O)[nH]c%18=O)C%17)O[C@@H](n%17cnc%18c(=O)[nH]c(N)nc%18%17)C%16)O[C@@H](n%16cc(C)c(=O)[nH]c%16=O)C%15)O[C@@H](n%15cc(C)c(=O)[nH]c%15=O)C%14)O[C@@H](n%14cc(C)c(=O)[nH]c%14=O)C%13)O[C@@H](n%13cnc%14c(=O)[nH]c(N)nc%14%13)C%12)O[C@@H](n%12ccc(N)nc%12=O)C%11)O[C@@H](n%11cc(C)c(=O)[nH]c%11=O)C%10)O[C@@H](n%10ccc(N)nc%10=O)C9)O[C@@H](n9cc(C)c(=O)[nH]c9=O)C8)O[C@@H](n8cc(C)c(=O)[nH]c8=O)C7)O[C@@H](n7cnc8c(=O)[nH]c(N)nc87)C6)O[C@@H](n6cnc7c(N)ncnc76)C5)O[C@@H](n5cnc6c(N)ncnc65)C4)O[C@@H](n4ccc(N)nc4=O)C3)O2)c(=O)[nH]c1=O (stereo partly specified) | Non-toxic | Non-toxic | inactive | Non-toxic | Toxic
Cc1cn([C@H]2CN(P(=O)(OC[C@@H]3CN(P(=O)(OC[C@@H]4CN(P(=O)(OC[C@@H]5CN(P(=O)(OC[C@@H]6CN(P(=O)(OC[C@@H]7CN(P(=O)(OC[C@@H]8CN(P(=O)(OC[C@@H]9CN(P(=O)(OC[C@@H]%10CN(P(=O)(OC[C@@H]%11CN(P(=O)(OC[C@@H]%12CN(P(=O)(OC[C@@H]%13CN(P(=O)(OC[C@@H]%14CN(P(=O)(OC[C@@H]%15CNC[C@H](n%16cnc%17c(=O)[nH]c(N)nc%17%16)O%15)N(C)C)C[C@H](n%15cc(C)c(=O)[nH]c%15=O)O%14)N(C)C)C[C@H](n%14cc(C)c(=O)[nH]c%14=O)O%13)N(C)C)C[C@H](n%13cnc%14c(N)ncnc%14%13)O%12)N(C)C)C[C@H](n%12cnc%13c(N)ncnc%13%12)O%11)N(C)C)C[C@H](n%11ccc(N)nc%11=O)O%10)N(C)C)C[C@H](n%10cnc%11c(N)ncnc%11%10)O9)N(C)C)C[C@H](n9cc(C)c(=O)[nH]c9=O)O8)N(C)C)C[C@H](n8cnc9c(N)ncnc98)O7)N(C)C)C[C@H](n7cnc8c(=O)[nH]c(N)nc87)O6)N(C)C)C[C@H](n6cc(C)c(=O)[nH]c6=O)O5)N(C)C)C[C@H](n5cnc6c(N)ncnc65)O4)N(C)C)C[C@H](n4cc(C)c(=O)[nH]c4=O)O3)N(C)C)C[C@@H](COP(=O)(N(C)C)N3C[C@@H](COP(=O)(N(C)C)N4C[C@@H](COP(=O)(N(C)C)N5C[C@@H](COP(=O)(N(C)C)N6C[C@@H](COP(=O)(N(C)C)N7C[C@@H](COP(=O)(N(C)C)N8C[C@@H](COP(=O)(N(C)C)N9C[C@@H](COP(=O)(N(C)C)N%10CCN(C(=O)CCNC(=O)CCCCCNC(=O)[C@H](CCCNC(=N)N)NC(=O)CCCCCNC(=O)[C@H](CCCNC(=N)N)NC(=O)[C@H](CCCNC(=N)N)NC(=O)CCCCCNC(=O)[C@H](CCCNC(=N)N)NC(=O)[C@H](CCCNC(=N)N)NC(=O)CCCCCNC(=O)[C@H](CCCNC(=N)N)NC(=O)[C@H](CCCNC(=N)N)NC(=O)CCCCCNC(=O)[C@@H](N)CCCNC(=N)N)CC%10)O[C@@H](n%10cnc%11c(=O)[nH]c(N)nc%11%10)C9)O[C@@H](n9ccc(N)nc9=O)C8)O[C@@H](n8cnc9c(N)ncnc98)C7)O[C@@H](n7ccc(N)nc7=O)C6)O[C@@H](n6ccc(N)nc6=O)C5)O[C@@H](n5ccc(N)nc5=O)C4)O[C@@H](n4cnc5c(N)ncnc54)C3)O2)c(=O)[nH]c1=O (stereo partly specified) | Non-toxic | Non-toxic | inactive | Non-toxic | Toxic
COc1ccc(C[C@H](N)C(=O)N[C@H]2[C@@H](O)[C@H](n3cnc4c(N(C)C)ncnc43)O[C@@H]2CO)cc1 | – | – | Active | – | –
